What was measured:
[1] = molecular target: T1, Amine oxidase [flavin-containing] A (Homo sapiens, UniProt P21397); assay: Inhibition of human recombinant microsomal MAOA expressed in baculovirus infected BTI-TN-5B1- 4 cells using p-tyramine as substrate assessed as decrease in H2O2 production at 100 uM after 15 mins by amplex red-based fluorescence assay; details: 0.25 h
T1 sequence (P21397 whole entry): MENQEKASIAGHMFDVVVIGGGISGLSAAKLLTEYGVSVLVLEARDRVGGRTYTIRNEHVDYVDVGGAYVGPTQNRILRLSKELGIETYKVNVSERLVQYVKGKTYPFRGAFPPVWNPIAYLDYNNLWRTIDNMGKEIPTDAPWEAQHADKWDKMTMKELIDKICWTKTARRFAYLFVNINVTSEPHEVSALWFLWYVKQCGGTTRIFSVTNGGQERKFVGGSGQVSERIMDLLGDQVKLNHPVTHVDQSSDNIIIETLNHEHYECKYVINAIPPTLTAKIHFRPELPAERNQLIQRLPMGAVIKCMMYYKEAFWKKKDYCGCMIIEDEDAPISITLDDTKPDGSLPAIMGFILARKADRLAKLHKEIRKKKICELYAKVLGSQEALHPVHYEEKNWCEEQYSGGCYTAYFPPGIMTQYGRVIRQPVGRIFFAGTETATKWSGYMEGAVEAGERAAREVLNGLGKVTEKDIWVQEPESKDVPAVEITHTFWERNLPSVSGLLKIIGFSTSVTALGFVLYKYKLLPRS

[2] = molecular target: T2, Amine oxidase [flavin-containing] B (Homo sapiens, UniProt P27338); assay: biochemical; format: cell-based
T2 sequence (P27338 whole entry): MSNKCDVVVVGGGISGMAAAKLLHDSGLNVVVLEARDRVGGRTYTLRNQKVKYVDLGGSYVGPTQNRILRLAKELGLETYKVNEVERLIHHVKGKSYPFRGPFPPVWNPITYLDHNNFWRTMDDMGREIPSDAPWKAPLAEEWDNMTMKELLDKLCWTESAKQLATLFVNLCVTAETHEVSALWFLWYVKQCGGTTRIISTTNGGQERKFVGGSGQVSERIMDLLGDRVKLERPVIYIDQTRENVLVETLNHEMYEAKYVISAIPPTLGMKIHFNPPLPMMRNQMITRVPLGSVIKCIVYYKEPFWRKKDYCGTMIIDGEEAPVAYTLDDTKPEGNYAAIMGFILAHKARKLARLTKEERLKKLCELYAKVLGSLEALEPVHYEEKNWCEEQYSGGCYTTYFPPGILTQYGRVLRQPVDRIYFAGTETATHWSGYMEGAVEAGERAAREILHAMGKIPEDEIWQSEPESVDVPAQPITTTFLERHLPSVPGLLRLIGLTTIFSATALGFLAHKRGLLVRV

Homo sapiens = organism: Homo sapiens; assay: Selectivity index, ratio of IC50 for human recombinant microsomal MAOA to IC50 for human recombinant microsomal MAOB
[3] = molecular target: T2, Amine oxidase [flavin-containing] B; assay: Reversible inhibition of human recombinant microsomal MAOB expressed in baculovirus infected BTI-TN-5B1- 4 cells assessed as decrease in H2O2 production at 40 nM after 15 mins by amplex red-based fluorescence assay; details: 0.25 h, 0.04 µM
[4] = molecular target: T2, Amine oxidase [flavin-containing] B; assay: Noncompetitive inhibition of human recombinant microsomal MAOB expressed in baculovirus infected BTI-TN-5B1- 4 cells using p-tyramine as substrate assessed as decrease in H2O2 production by Lineweaver-Burk plot analysis
In short: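 Substrate-dependent kinetic experiments on hMAO-B. Inhibition mode was read from Lineweaver-Burk plots, and Ki was calculated from the corresponding Dixon plots.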

[5] = molecular target: T2, Amine oxidase [flavin-containing] B; assay: Binding affinity to human recombinant microsomal MAOB expressed in baculovirus infected BTI-TN-5B1- 4 cells assessed as decrease in H2O2 production at 12.5 nM after 15 mins by amplex red-based fluorescence assay; details: 0.25 h, 0.0125 µM
[6] = molecular target: T2, Amine oxidase [flavin-containing] B; assay: Reversible inhibition of human recombinant microsomal MAOB expressed in baculovirus infected BTI-TN-5B1- 4 cells assessed as decrease in H2O2 production at 12.5 nM after 60 mins by amplex red-based fluorescence assay; details: 1 h, 0.0125 µM

Row | Compound | inhibition (INH) [1] | IC50 [2] | Ratio IC50 (Homo sapiens) | inhibition (INH) [3] | Ki [4] | Activity [5] | inhibition (INH) [6]
1 | COc1ccc2oc(=O)c(C(=O)Nc3ccc(O)cc3)cc2c1 | Not Active | – | – | – | – | – | –
2 | COc1ccc2oc(=O)c(C(=O)Nc3cccc(Cl)c3)cc2c1 | Not Active | 9.03 nM | > 11100 | – | – | – | –
3 | COc1ccc2oc(=O)c(C(=O)Nc3cccc(C)c3)cc2c1 | Not Active | 47.2 nM | > 2120 | – | – | – | –
4 | Cc1ccc(NC(=O)c2coc3ccc(C)cc3c2=O)cc1 | Not Active | 152 nM | > 660 | – | – | – | –
5 | Cc1ccc2oc(=O)c(C(=O)Nc3ccccc3)cc2c1 | Not Active | 15.3 nM | > 6530 | – | – | – | –
6 | COc1ccc2occ(C(=O)Nc3ccc(O)cc3)c(=O)c2c1 | Not Active | 674 nM | > 148 | – | – | – | –
7 | Cc1ccc2oc(=O)c(C(=O)Nc3cccc(O)c3)cc2c1 | Not Active | 45.4 nM | > 2200 | – | – | – | –
8 | C[C@H](NCc1ccc(OCc2cccc(F)c2)cc1)C(N)=O [SAFINAMIDE] | Not Active | – | – | Active | – | – | –
9 | COc1ccc2occ(C(=O)Nc3ccccc3)c(=O)c2c1 | Not Active | 41.8 nM | > 2390 | – | – | – | –
10 | COc1ccc2oc(=O)c(C(=O)Nc3cccc(O)c3)cc2c1 | Not Active | 229 nM | > 447 | – | – | – | –
11 | Cc1ccc2oc(=O)c(C(=O)Nc3ccc(Cl)cc3)cc2c1 | Not Active | 11.1 nM | > 9030 | – | – | – | –
12 | Cc1ccc2occ(C(=O)Nc3ccc(Cl)cc3)c(=O)c2c1 | Not Active | 45.4 nM | > 2200 | – | – | – | –
13 | COc1ccc2occ(C(=O)Nc3cccc(C)c3)c(=O)c2c1 | Not Active | 21.8 nM | > 4590 | – | – | – | –
14 | Cc1ccc2occ(C(=O)Nc3cccc(O)c3)c(=O)c2c1 | Not Active | 78.2 nM | > 1280 | – | – | – | –
15 | COc1ccc2oc(=O)c(C(=O)Nc3ccccc3)cc2c1 | Not Active | 5.95 nM | > 16800 | – | – | – | –
16 | Cc1cccc(NC(=O)c2coc3ccc(C)cc3c2=O)c1 | Not Active | 17.1 nM | > 5850 | – | – | – | –
17 | Cc1ccc2occ(C(=O)Nc3ccc(O)cc3)c(=O)c2c1 | Not Active | 513 nM | > 195 | – | – | – | –
18 | Cc1ccc2occ(C(=O)Nc3ccccc3)c(=O)c2c1 | Not Active | 21.4 nM | > 4680 | – | – | – | –
19 | COc1ccc2occ(C(=O)Nc3ccc(C)cc3)c(=O)c2c1 | Not Active | 211 nM | > 474 | – | – | – | –
20 | COc1ccc2oc(=O)c(C(=O)Nc3ccc(Cl)cc3)cc2c1 | Not Active | 18.9 nM | > 5290 | – | – | – | –
21 | Cc1ccc(NC(=O)c2cc3cc(C)ccc3oc2=O)cc1 | Not Active | 13.9 nM | > 7190 | – | – | – | –
22 | COc1ccc2occ(C(=O)Nc3cccc(Cl)c3)c(=O)c2c1 | Not Active | 3.94 nM | > 25400 | – | – | – | –
23 | Cc1ccc2oc(=O)c(C(=O)Nc3ccc(O)cc3)cc2c1 | Not Active | 622 nM | > 161 | – | – | – | –
24 | Cc1cccc(NC(=O)c2cc3cc(C)ccc3oc2=O)c1 | Not Active | 7.52 nM | > 13300 | – | – | – | –
25 | COc1ccc2oc(=O)c(C(=O)Nc3ccc(C)cc3)cc2c1 | Not Active | 19.4 nM | > 5150 | – | – | – | –
26 | COc1ccc2occ(C(=O)Nc3cccc(O)c3)c(=O)c2c1 | Not Active | 113 nM | > 881 | – | – | – | –
27 | Cc1ccc2oc(=O)c(C(=O)Nc3cccc(Cl)c3)cc2c1 | Not Active | 5.07 nM | > 19700 | – | 1.17 nM | Active | Active
28 | COc1ccc2occ(C(=O)Nc3ccc(Cl)cc3)c(=O)c2c1 | Not Active | 10.3 nM | > 9700 | – | – | – | –
29 | Cc1ccc2occ(C(=O)Nc3cccc(Cl)c3)c(=O)c2c1 | Not Active | 4.2 nM | > 23800 | – | 2.69 nM | Active | Active

Reference: ChEMBL document CHEMBL4038334, “Coumarin versus Chromone Monoamine Oxidase B Inhibitors: Quo Vadis?” (J Med Chem, 2017)
